According to ChEMBL document CHEMBL1140948, “Malaria-infected mice are cured by a single oral dose of new dimeric trioxane sulfones which are also selectively and powerfully cytotoxic to cancer cells” (J Med Chem, 2009):

Tests used:
[1] = Partition coefficient, log P of the compound; type: physicochemical; conditions: octanol/water
[2] = tested on: Mus musculus; assay: Toxicity in Plasmodium berghei ANKA infected perorally dosed BALB/c mice (Mus musculus) assessed as induction of behavioral changes administered as single dose; type: organism-based; conditions: in vivo, po
Method in brief: (§1)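 Male 5-week-old mice of about 22 g, infected i.p. on day 0 with 2 × 10^7 P. berghei ANKA-parasitized erythrocytes. At 24 h they received one oral dose in 7:3 Tween 80:ethanol diluted with water, 5 mice per group. Animals were watched to day 30 for overt toxicity and behavioral change.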

[3] = tested on: UACC-62; assay: Cytotoxicity against human UACC62 cells after 72 hrs by SRB assay; type: functional, cell-based; conditions: UACC-62, 72 h
Method in brief: (§2)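 Then 72 hr with a range of compound concentrations. Fixed overnight at 4 °C in 10% TCA, stained 30 min with 0.057% w/v sulforhodamine B in 1% acetic acid, dye solubilised in 10 mM Tris base, read at 510 nm.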

[4] = tested on: HeLa; assay: Cytotoxicity against human HeLa cells after 72 hrs by SRB assay; type: functional, cell-based; method in brief: as §2
[5] = tested on: HL-60; assay: Cytotoxicity against human HL60 cells after 72 hrs by MTS assay; type: functional, cell-based; conditions: HL-60, 72 h
Method in brief: (§3)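 Exposed to a range of compound concentrations for 72 hr. Viability by MTS/PMS, absorbance at 490 nm. IC50 from logistic dose-response fits, mean of at least three experiments ± SEM.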

[6] = Cytotoxicity against human Hs888Lu cells after 72 hrs by SRB assay; type: cell-based
Method in brief: (§4)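 Non-cancerous immortalized fibroblasts grown in DMEM with 10% FBS and 1% pen/strep at 37 °C, 5% CO2, allowed ≥5 h to attach. Dosed over a concentration range for 72 hr. IC50 by logistic curve fitting, at least three experiments ± SEM.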

[7] = tested on: U-937; assay: Cytotoxicity against human U937 cells after 72 hrs by MTS assay; type: functional, cell-based; conditions: U-937, 72 h; method in brief: as §3
[8] = tested on: SK-MEL-5; assay: Cytotoxicity against human SK-MEL-5 cells after 72 hrs by SRB assay; type: functional, cell-based; conditions: SK-MEL-5, 72 h; method in brief: as §2
[9] = tested on: MEF; assay: Cytotoxicity against mouse wild type MEF cells after 72 hrs by SRB assay; type: cell-based
Method in brief: as §4, with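 “hr. Biomass by SRB: TCA fixation overnight at 4 °C, 0.057% SRB stain for 30 min, Tris solubilisation, A510.” for “hr.”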

[10] = tested on: Mus musculus; assay: Toxicity in Plasmodium berghei ANKA infected BALB/c mice (Mus musculus) assessed as induction of adverse effects at 144 mg/kg, perorally administered as single dose; type: organism-based; design: dose 144 mg/kg, route oral; conditions: in vivo, po; method in brief: as §1
[11] = tested on: Plasmodium berghei; assay: Antiplasmodial activity as survival in Plasmodium berghei ANKA infected BALB/c mice (Mus musculus) after single 13 mg/kg peroral dose; type: functional; conditions: route oral
[12] = tested on: Plasmodium berghei; assay: Antiplasmodial activity as survival in Plasmodium berghei ANKA infected BALB/c mice (Mus musculus) at 30 mg/kg peroral dose; type: functional; conditions: route oral
[13] = tested on: Plasmodium berghei; assay: Antiplasmodial activity as reduced parasitaemia in Plasmodium berghei ANKA infected BALB/c mice (Mus musculus) at 30 mg/kg peroral dose; type: functional; design: scale not given: the % may be the effect or the level left; conditions: route oral

## CCN(CC)C(=O)OCc1ccc(S(=O)(=O)CC(C[C@H]2O[C@@H]3C[C@]4(C)CC[C@H]5[C@H](C)CC[C@@H]([C@H]2C)[C@@]35OO4)C[C@H]2O[C@@H]3C[C@]4(C)CC[C@H]5[C@H](C)CC[C@@H]([C@H]2C)[C@@]35OO4)cc1
[1]; read-out: logP
  logP: 8.3

## C[C@H]1[C@@H](CC(C[C@H]2O[C@@H]3C[C@]4(C)CC[C@H]5[C@H](C)CC[C@@H]([C@H]2C)[C@@]35OO4)CS(=O)(=O)c2ccc(COC(=O)N(C)C)cc2)O[C@@H]2C[C@]3(C)CC[C@H]4[C@H](C)CC[C@@H]1[C@@]24OO3
[2]
  Activity: Non-toxic
[3]
  IC50: 40 nM
[4]
  IC50: 110 nM
[5]
  IC50: 60 nM
[6]
  IC50: > 50000 nM
[7]
  IC50: 280 nM
[8]
  IC50: 60 nM
[9]
  IC50: > 50000 nM
[10]
  Activity: Non-toxic
[1]; read-out: logP
  logP: 7.6

## CCOP(=O)(OCC)OCc1ccc(S(=O)(=O)CC(C[C@H]2O[C@@H]3C[C@]4(C)CC[C@H]5[C@H](C)CC[C@@H]([C@H]2C)[C@@]35OO4)C[C@H]2O[C@@H]3C[C@]4(C)CC[C@H]5[C@H](C)CC[C@@H]([C@H]2C)[C@@]35OO4)cc1
[1]; read-out: logP
  logP: 8.8

## C[C@H]1[C@@H](CC(C[C@H]2O[C@@H]3C[C@]4(C)CC[C@H]5[C@H](C)CC[C@@H]([C@H]2C)[C@@]35OO4)CS(=O)(=O)CCCCCCO)O[C@@H]2C[C@]3(C)CC[C@H]4[C@H](C)CC[C@@H]1[C@@]24OO3
[1]
  logP: 9.5

## C[C@H]1[C@@H](CC(C[C@H]2O[C@@H]3C[C@]4(C)CC[C@H]5[C@H](C)CC[C@@H]([C@H]2C)[C@@]35OO4)CS(=O)(=O)c2ccc(CO)cc2)O[C@@H]2C[C@]3(C)CC[C@H]4[C@H](C)CC[C@@H]1[C@@]24OO3
[3]
  IC50: 30 nM
[4]
  IC50: 1100 nM
[5]
  IC50: 130 nM
[6]
  IC50: > 50000 nM
[7]
  IC50: 280 nM
[8]
  IC50: 140 nM
[9]
  IC50: > 50000 nM
[1]; read-out: logP
  logP: 7

## C[C@H]1[C@@H](CC(C[C@H]2O[C@@H]3C[C@]4(C)CC[C@H]5[C@H](C)CC[C@@H]([C@H]2C)[C@@]35OO4)CS(=O)(=O)Cc2ccc(F)cc2)O[C@@H]2C[C@]3(C)CC[C@H]4[C@H](C)CC[C@@H]1[C@@]24OO3
[1]; read-out: logP
  logP: 7.8

## COc1cccc2c1C(=O)c1c(O)c3c(c(O)c1C2=O)C[C@@](O)(C(=O)CO)C[C@@H]3O[C@H]1C[C@H](N)[C@H](O)[C@H](C)O1 [DOXORUBICIN]
[9]
  IC50: 3400 nM

## Cl.OC(c1cc(C(F)(F)F)nc2c(C(F)(F)F)cccc12)C1CCCCN1 (configuration not stated) [MEFLOQUINE HYDROCHLORIDE]
[11]
  Survival: 11 days

## CC(C)(N)CNC(=O)C[C@H]1CC[C@]2(CC1)OO[C@]1(O2)C2CC3CC(C2)CC1C3 [OZ277]
[12]
  Survival: 10.7 days
[13]
  Activity: 99.95%

## C[C@H]1[C@H](OC(=O)CCC(=O)[O-])O[C@@H]2O[C@@]3(C)CC[C@H]4[C@H](C)CC[C@@H]1[C@@]24OO3.[Na+] [SODIUM ARESUNATE]
[12]
  Survival: 7.6 days
